Assay outcomes (PubChem)
An excerpt weighted towards active compounds, which were near 3.5% of everything screened.
MrgX1 antag – human MrgX1 receptor antagonism, primary screen | Q96LB2 | MRGX1-HEK293 calcium flux, Fluo-4, BAM8-22 antagonism; active compounds read low | B-score at 10 µM | 310,000 compounds, 1.3% hits | AID 588676;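 active = calcium-response B-score plate-corrected more than 3 library SD below zero, starting fluorescence within 5 deviations, no agonist response on first addition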;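 also: peak minus trough fluorescence over baseline after final BAM8-22 challenge near maximal dose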
Target sequence (Q96LB2 whole entry, looked up): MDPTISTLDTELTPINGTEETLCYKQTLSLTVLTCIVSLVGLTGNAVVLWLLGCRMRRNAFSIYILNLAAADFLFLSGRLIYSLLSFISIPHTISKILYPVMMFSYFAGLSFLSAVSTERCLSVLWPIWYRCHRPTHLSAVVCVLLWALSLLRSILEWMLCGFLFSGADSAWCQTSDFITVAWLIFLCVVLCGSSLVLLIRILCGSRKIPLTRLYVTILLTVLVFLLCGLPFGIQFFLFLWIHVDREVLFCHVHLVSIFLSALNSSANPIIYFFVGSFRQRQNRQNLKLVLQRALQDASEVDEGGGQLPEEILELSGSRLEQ
RGS4 pot – potentiators or activators of RGS4. HEK293 M3R/inducible RGS4, carbachol calcium flux Fluo4; active compounds read low. B-score at 10 µM. 310,000 compounds, 0.92% hits. AID 463111;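 active = B-score of the integrated calcium signal more than 4 SD below the library mean, with starting fluorescence not abnormally high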;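 also: negative B-score means reduced calcium response which marks RGS4 activation or potentiation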
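Assay system: Inducible-RGS4 HEK293 cells carrying M3 receptor | Schedule: Compound preincubation 20 min at room temperature before agonist | Signal: Kinetic calcium fluorescence imaging with Fluo4-AM dye, 2 µM | Read-out basis: B score from integrated fluorescence ratio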
RGS4 block – inhibitors of human RGS4; B-score at 10 µM; P49798; HEK293 M3R/RGS4 inducible, Fluo-4 calcium flux; active compounds read high; triggered by carbachol at its EC20; 310,000 compounds, 0.45% hits;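 active = B-score, a plate-corrected calcium signal, over three deviations above library mean, with baseline fluorescence within five deviations of library mean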;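 also: RGS4 expression induced by doxycycline in cells with stable M3 receptor; B-score is computed from the integrated fluorescence ratio over baseline after carbachol; higher B-score means a larger calcium signal and so more RGS4 inhibition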
Target sequence (P49798 whole entry, looked up): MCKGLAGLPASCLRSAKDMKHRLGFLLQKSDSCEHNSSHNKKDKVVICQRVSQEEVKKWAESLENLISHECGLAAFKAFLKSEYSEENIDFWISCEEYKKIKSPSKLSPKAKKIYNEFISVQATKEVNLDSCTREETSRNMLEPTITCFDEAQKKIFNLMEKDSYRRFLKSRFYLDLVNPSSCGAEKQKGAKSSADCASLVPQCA
MrgX1 agonist – human MrgX1 receptor agonism, primary screen. MrgX1-HEK293 cells, Fluo-4 calcium fluorescence, agonist mode; active compounds read high. 310,000 compounds, 0.44% hits. Q96LB2. B-score at 10 µM;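 active = calcium response B-score plate-corrected fluorescence ratio at least 3 library SD, with starting fluorescence B-score inside 5 SD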
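Material: MrgX1-expressing HEK293 cells; input: 15,000 cells per well; doses: test compound given as first of three sequential additions; schedule: overnight plating before 1 h dye loading; technique: Fluo-4 NW calcium-flux fluorescence, kinetic read; evaluation: baseline-normalised fluorescence change ratio, B-scored; control set: plate-wise positive and negative controls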
MrgX1 allo act – allosterically activates human MrgX1 receptor signaling | B-score at 10 µM | 310,000 compounds, 0.63% hits | AID 588675 | Q96LB2 | MrgX1-HEK293, Fluo-4 calcium flux, FDSS; active compounds read high;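 active = plate-corrected calcium response at least 3 library SD above typical, normal starting fluorescence, not activating the receptor alone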;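 also: compound read alongside a low EC10 to EC30 dose of BAM8-22 agonist; peak minus trough fluorescence over baseline measured at the second addition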
Active calls of the source: *; ! = a repeat was not active.

What do the screens show for `COc1ccc(N(CC(=O)N/N=C/c2cc3ccc(OC)cc3nc2Cl)S(=O)(=O)c2ccccc2)cc1`?
MrgX1 antag: inactive; RGS4 pot: inactive; RGS4 block: inactive; MrgX1 agonist: inactive; MrgX1 allo act: 9.1*

How did CC(C)CN1C(=O)/C(=C(/C#N)C(=O)NC2CCCCC2)c2ccccc21 do in these assays?
MrgX1 antag: inactive; RGS4 pot: inactive; RGS4 block: inactive; MrgX1 agonist: inactive; MrgX1 allo act: 8.2*

What do the screens show for `CC(=O)N(c1ccccc1)c1nnc(-c2cnc(C)cn2)s1`?
MrgX1 antag: inactive; RGS4 pot: inactive; RGS4 block: inactive; MrgX1 agonist: inactive; MrgX1 allo act: inactive

What do the screens show for `Cc1nn(CC(=O)N2CCN(Cc3ccccc3)CC2)c(=O)c2ccccc12`?
MrgX1 antag: inactive; RGS4 pot: inactive; RGS4 block: inactive; MrgX1 agonist: inactive; MrgX1 allo act: 6.9*

What do the screens show for `O=C(Cc1ccccc1)Nc1ccccc1C(=O)O`?
MrgX1 antag: inactive; RGS4 pot: inactive; RGS4 block: inactive; MrgX1 agonist: inactive; MrgX1 allo act: inactive

What do the screens show for `c1ccc(COc2ccc(CNCc3cccs3)cc2)cc1`?
MrgX1 antag: inactive; RGS4 pot: -8.3*; RGS4 block: inactive; MrgX1 agonist: inactive; MrgX1 allo act: inactive

How did COc1ccccc1OCC(=O)N/N=C/c1c(O)ccc2ccccc12 do in these assays?
MrgX1 antag: inactive; RGS4 pot: -7.6*; RGS4 block: inactive; MrgX1 agonist: inactive; MrgX1 allo act: inactive

How did NC(=O)C1CCN(C2=C(Cl)C(=O)c3ccccc3C2=O)CC1 do in these assays?
MrgX1 antag: inactive; RGS4 pot: inactive; RGS4 block: inactive; MrgX1 agonist: 30*; MrgX1 allo act: inactive

Results for COc1ccc(/C=c2\sc3nc(=O)c(C)nn3c2=O)c(OC)c1 ?
MrgX1 antag: inactive; RGS4 pot: inactive; RGS4 block: inactive; MrgX1 agonist: 27*; MrgX1 allo act: inactive

What do the screens show for `O=C1Nc2ccccc2/C1=C\C(=O)c1ccccc1`?
MrgX1 antag: inactive; RGS4 pot: inactive; RGS4 block: inactive; MrgX1 agonist: inactive; MrgX1 allo act: inactive

What do the screens show for `C/C(Cl)=C/CSc1nn2c(=O)c3ccccc3nc2s1`?
MrgX1 antag: inactive; RGS4 pot: inactive; RGS4 block: inactive; MrgX1 agonist: inactive; MrgX1 allo act: 7.8*

Results for COc1ccccc1Oc1ncnc2sccc12 ?
MrgX1 antag: inactive; RGS4 pot: inactive; RGS4 block: inactive; MrgX1 agonist: inactive; MrgX1 allo act: inactive

What do the screens show for `O=c1ccccn1Cc1c(F)cccc1Cl`?
MrgX1 antag: inactive; RGS4 pot: inactive; RGS4 block: inactive; MrgX1 agonist: inactive; MrgX1 allo act: inactive

Results for CCn1cc(C2C(C(=O)Nc3ccc(Br)cn3)=C(C)NC3=C2C(=O)CCC3)c(C)n1 (configuration not stated) ?
MrgX1 antag: inactive; RGS4 pot: inactive; RGS4 block: inactive; MrgX1 agonist: inactive; MrgX1 allo act: inactive

Results for CCC(NC(=S)NCc1ccc(F)cc1)c1ccccc1 (configuration not stated) ?
MrgX1 antag: -5.7*; RGS4 pot: inactive; RGS4 block: inactive; MrgX1 agonist: inactive; MrgX1 allo act: inactive

How did CC1CCN(CCCCOc2ccc([N+](=O)[O-])cc2)CC1 do in these assays?
MrgX1 antag: inactive; RGS4 pot: -7.3*; RGS4 block: inactive; MrgX1 agonist: inactive; MrgX1 allo act: inactive

What do the screens show for `O=C(NCCc1c[nH]c2ccccc12)c1ccc(F)cc1F`?
MrgX1 antag: inactive; RGS4 pot: inactive; RGS4 block: inactive; MrgX1 agonist: inactive; MrgX1 allo act: inactive

How did CC(C)COc1cccc(C(=O)NC(=S)NCc2cccnc2)c1 do in these assays?
MrgX1 antag: inactive; RGS4 pot: inactive; RGS4 block: inactive; MrgX1 agonist: inactive; MrgX1 allo act: inactive

What do the screens show for `Cc1ccc2cc(C=O)c(Cl)nc2c1`?
MrgX1 antag: inactive; RGS4 pot: inactive; RGS4 block: inactive; MrgX1 agonist: inactive; MrgX1 allo act: 7.3*

Results for COc1ccc(N(C(=O)c2cccnc2)S(=O)(=O)c2cccc([N+](=O)[O-])c2)cc1 ?
MrgX1 antag: inactive; RGS4 pot: inactive; RGS4 block: inactive; MrgX1 agonist: inactive; MrgX1 allo act: 6.7*

How did CC(C)Cn1c(N)c(C(=O)COC(=O)Cc2cccc(C(F)(F)F)c2)c(=O)n(C)c1=O do in these assays?
MrgX1 antag: inactive; RGS4 pot: inactive; RGS4 block: inactive; MrgX1 agonist: inactive; MrgX1 allo act: inactive

Results for COC(=O)c1cc(S(=O)(=O)N2CCN(C(=O)c3ccco3)CC2)cn1C ?
MrgX1 antag: inactive; RGS4 pot: inactive; RGS4 block: inactive; MrgX1 agonist: inactive; MrgX1 allo act: inactive

What do the screens show for `Fc1ccc(NC(=S)Nc2ccc(F)c(Cl)c2)cc1Cl`?
MrgX1 antag: -4.8*; RGS4 pot: inactive; RGS4 block: inactive; MrgX1 agonist: inactive; MrgX1 allo act: inactive

Results for Cc1nn(-c2ccccc2)c2[nH]c(=O)c(CNCc3ccc4c(c3)OCO4)cc12 ?
MrgX1 antag: inactive; RGS4 pot: inactive; RGS4 block: inactive; MrgX1 agonist: inactive; MrgX1 allo act: inactive

Results for Cc1cc(C)c2nc(N3CCC(C(=O)NCC4CCCO4)CC3)sc2c1 (configuration not stated) ?
MrgX1 antag: inactive; RGS4 pot: inactive; RGS4 block: inactive; MrgX1 agonist: inactive; MrgX1 allo act: inactive

Results for CCOc1ccccc1N1C(=O)CC(Nc2ccc(N3CCOCC3)cc2)C1=O (configuration not stated) ?
MrgX1 antag: -4.5*; RGS4 pot: inactive; RGS4 block: inactive; MrgX1 agonist: inactive; MrgX1 allo act: inactive

What do the screens show for `Cc1ccccc1/C=C/c1nc2ccccc2c(=O)n1CCc1ccccc1`?
MrgX1 antag: inactive; RGS4 pot: inactive; RGS4 block: inactive; MrgX1 agonist: inactive; MrgX1 allo act: inactive

How did Cc1ccc(S(=O)(=O)N2[C@@H](c3ccccc3F)C(C(=O)O)=CC[C@H]2c2ccc(Cl)c(Cl)c2)cc1 do in these assays?
MrgX1 antag: inactive; MrgX1 agonist: inactive; MrgX1 allo act: 12*

How did CCN(CC)c1ccc(/C=N/NC(=O)c2cc(C)nc3ccccc23)cc1 do in these assays?
MrgX1 antag: inactive; RGS4 pot: inactive; RGS4 block: inactive; MrgX1 agonist: inactive; MrgX1 allo act: inactive

How did Cc1cccc(N(Cc2ccccc2)C(=O)c2ccc(CS(C)(=O)=O)cc2)c1 do in these assays?
MrgX1 antag: inactive; RGS4 pot: inactive; RGS4 block: inactive; MrgX1 agonist: inactive; MrgX1 allo act: inactive
